Key:
[1] = tested on: Rattus norvegicus; assay: (§1) Antivasopressor activity in vivo in phenoxybenzamine pre-treated rats.; format: functional, organism-based; conditions: read-out: pA2 (converted)
In short: (§2)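 Rats pretreated with phenoxybenzamine, under urethane anesthesia; antagonist given iv; agonist USP Posterior Pituitary Reference Standard; read-out is pressor response. Effective dose (nmol/kg) is the dose that cuts the response to 2X units of agonist to that of 1X unit, interpolated semilogarithmically from bracketing doses. pA2 assumes a 67 mL/kg distribution volume. SEM is given where there are ≥4 independent estimates.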

[2] = tested on: Rattus norvegicus; assay: Antioxytocic potencies (change in interuterine pressure) in vivo in estrogen pre-treated rats.; format: functional, organism-based; conditions: read-out: pA2 (converted)
In short: (§3)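 Rats pretreated with estrogen, under urethane anesthesia; antagonist given iv; read-out is change in integrated intrauterine pressure; agonist synthetic oxytocin. Effective dose (nmol/kg) is the dose that cuts the response to 2X units of agonist to the response to 1X unit, interpolated on a semilog scale from doses above and below it. pA2 is derived assuming a 67 mL/kg distribution volume.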

[3] = tested on: Rattus norvegicus; assay: Antiantidiuretic activity in vivo in hydrated rats under ethanol anaesthesia.; format: functional, organism-based; conditions: Urine, read-out: pA2 (converted)
In short: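 Hydrated rats under ethanol anaesthesia; antagonist given iv against the USP Posterior Pituitary Reference Standard as agonist. Effective dose (nmol/kg) is the dose that cuts the response to 2x units of agonist to equal the response to 1x unit. It is estimated by interpolation on a semilog scale between doses above and below it. pA2 assumes a volume of distribution of 67 mL/kg. Where SEM is given, n ≥4 estimates.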

[4] = species on record: Rattus norvegicus; assay: Antioxytoxic activity in vitro in isolated uteri from estrogen pretreated rats suspended in Mg supplemented Dyke-Hastings solution.; format: functional; conditions: read-out: pA2 (converted)
In short: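 Isolated rat uterus in bath medium with Mg2+; agonist USP Posterior Pituitary Reference Standard. pA2 is the −log of the effective molar antagonist concentration that reduces the response to a dose of agonist to the response to half that dose. It is interpolated semilogarithmically from concentrations above and below it. SEM is given where there are ≥4 independent estimates.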

[5] = species on record: Rattus norvegicus; assay: Antioxytoxic activity in vitro in isolated uteri from estrogen pretreated rats suspended in Mg-free Dyke-Hastings solution.; conditions: read-out: pA2 (converted)
[6] = tested on: Rattus norvegicus; assay: as §1; format: functional; in short: as §2
[7] = tested on: Rattus norvegicus; assay: In vivo inhibition of estrogen induced changes in interuterine pressure in rats.; format: functional; in short: as §3
[8] = tested on: Rattus norvegicus; assay: Antidiuretic activity in rats as intravenous dose required for reduction of 2x agonist response to equal 1x effect in estrogen pretreated rats; format: functional, Urine

Row | Compound | Kb [1] | Kb [2] | Kb [3] | Kb [4] | Kb [5] | ED [6] | ED [7] | ED [8]
1 | CC[C@H](C)[C@@H]1NC(=O)[C@@H](Cc2ccccc2)NC(=O)CC2(CCCCC2)SSC[C@@H](C(=O)N2CCC[C@H]2C(=O)N[C@@H](CCCN=C(N)N)C(=O)NCC(N)=O)NC(=O)[C@H](CC(N)=O)NC(=O)[C@H](C(C)C)NC1=O [listing 1 of 2 here] | 229 nM | 34.7 nM | 617 nM | 5.62 nM | 12.9 nM |  |  | 
2 | CC[C@H](C)[C@@H]1NC(=O)[C@@H](Cc2ccccc2)NC(=O)CC2(CCCCC2)SSC[C@@H](C(=O)N2CCC[C@H]2C(=O)N[C@@H](CCCN=C(N)N)C(=O)NCC(N)=O)NC(=O)[C@H](CC(N)=O)NC(=O)[C@H](C(C)C)NC1=O [listing 2 of 2 here] |  |  |  |  |  | 17 nM/kg | 2.5 nM/kg | 45 nM/kg
3 | CC[C@H](C)[C@@H]1NC(=O)[C@@H](Cc2ccc(OC)cc2)NC(=O)CC2(CCCCC2)SSC[C@@H](C(=O)N2CCC[C@H]2C(=O)N[C@@H](CCCN=C(N)N)C(=O)NCC(N)=O)NC(=O)[C@H](CC(N)=O)NC(=O)[C@H](C(C)C)NC1=O [listing 1 of 2 here] | 15.1 nM | 33.1 nM | 132 nM | 5.62 nM | 22.4 nM |  |  | 
4 | CC[C@H](C)[C@@H]1NC(=O)[C@@H](Cc2ccc(OC)cc2)NC(=O)CC2(CCCCC2)SSC[C@@H](C(=O)N2CCC[C@H]2C(=O)N[C@@H](CCCN=C(N)N)C(=O)NCC(N)=O)NC(=O)[C@H](CC(N)=O)NC(=O)[C@H](C(C)C)NC1=O [listing 2 of 2 here] |  |  |  |  |  | 1.1 nM/kg | 2.4 nM/kg | 9.4 nM/kg
5 | CCOc1ccc(C[C@H]2NC(=O)CC3(CCCCC3)SSC[C@@H](C(=O)N3CCC[C@H]3C(=O)N[C@@H](CCCNC(N)=O)C(=O)NCC(N)=O)NC(=O)[C@H](CC(N)=O)NC(=O)[C@H](C(C)C)NC(=O)[C@H](Cc3ccccc3)NC2=O)cc1 [listing 1 of 2 here] | 11.7 nM | 25.7 nM | 309 nM | 14.8 nM | 2.45 nM |  |  | 
6 | CCOc1ccc(C[C@H]2NC(=O)CC3(CCCCC3)SSC[C@@H](C(=O)N3CCC[C@H]3C(=O)N[C@@H](CCCNC(N)=O)C(=O)NCC(N)=O)NC(=O)[C@H](CC(N)=O)NC(=O)[C@H](C(C)C)NC(=O)[C@H](Cc3ccccc3)NC2=O)cc1 [listing 2 of 2 here] |  |  |  |  |  | 0.81 nM/kg | 1.8 nM/kg | 23 nM/kg
7 | COc1ccc(C[C@H]2NC(=O)CC3(CCCCC3)SSC[C@@H](C(=O)N3CCC[C@H]3C(=O)N[C@@H](CCCN=C(N)N)C(=O)NCC(N)=O)NC(=O)[C@H](CC(N)=O)NC(=O)[C@H](CCC(N)=O)NC(=O)[C@H](Cc3ccccc3)NC2=O)cc1 [listing 1 of 2 here] | 5.37 nM | 33.9 nM | 105 nM | 4.79 nM | 13.5 nM |  |  | 
8 | COc1ccc(C[C@H]2NC(=O)CC3(CCCCC3)SSC[C@@H](C(=O)N3CCC[C@H]3C(=O)N[C@@H](CCCN=C(N)N)C(=O)NCC(N)=O)NC(=O)[C@H](CC(N)=O)NC(=O)[C@H](CCC(N)=O)NC(=O)[C@H](Cc3ccccc3)NC2=O)cc1 [listing 2 of 2 here] |  |  |  |  |  | 0.36 nM/kg | 1.3 nM/kg | 7.3 nM/kg
9 | COc1ccc(C[C@H]2NC(=O)CC3(CCCCC3)SSC[C@@H](C(=O)N3CCC[C@H]3C(=O)N[C@@H](CCCN=C(N)N)C(=O)NCC(N)=O)NC(=O)[C@H](CC(N)=O)NC(=O)[C@H](C(C)C)NC(=O)[C@H](Cc3ccccc3)NC2=O)cc1 [listing 1 of 2 here] | 3.31 nM | 26.9 nM | 17 nM | 14.8 nM | 11 nM |  |  | 
10 | COc1ccc(C[C@H]2NC(=O)CC3(CCCCC3)SSC[C@@H](C(=O)N3CCC[C@H]3C(=O)N[C@@H](CCCN=C(N)N)C(=O)NCC(N)=O)NC(=O)[C@H](CC(N)=O)NC(=O)[C@H](C(C)C)NC(=O)[C@H](Cc3ccccc3)NC2=O)cc1 [listing 2 of 2 here] |  |  |  |  |  | 0.23 nM/kg | 1.9 nM/kg | 1.2 nM/kg
11 | COc1ccc(C[C@H]2NC(=O)CC3(CCCCC3)SSC[C@@H](C(=O)N3CC=C[C@H]3C(=O)N[C@@H](CCCN=C(N)N)C(=O)NCC(N)=O)NC(=O)[C@H](CC(N)=O)NC(=O)[C@H](C(C)C)NC(=O)[C@H](Cc3ccccc3)NC2=O)cc1 | 8.32 nM |  | 24.5 nM | 110 nM | 13.2 nM |  |  | 

Reference: ChEMBL document CHEMBL1124668, “Solid-phase synthesis of 16 potent (selective and nonselective) in vivo antagonists of oxytocin” (J Med Chem, 1989)
